Assay outcomes deposited in PubChem by Johns Hopkins Ion Channel Center.
KCNQ1 inh: inhibitors of human KCNQ1 potassium channel; B-score at 10 µM; AID 2642; CHO-K1 KCNQ1, FluxOR thallium flux fluorescence; stronger effect = higher value; P51787; 310,000 tested, 1.3% active;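 active = compounds whose thallium flux B-score, printed positive for inhibition, exceeds three library SD while starting fluorescence stays within three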;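 also: channel opened by potassium depolarization with thallium stimulus after 20 min compound exposure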
Target sequence (P51787 whole entry, looked up): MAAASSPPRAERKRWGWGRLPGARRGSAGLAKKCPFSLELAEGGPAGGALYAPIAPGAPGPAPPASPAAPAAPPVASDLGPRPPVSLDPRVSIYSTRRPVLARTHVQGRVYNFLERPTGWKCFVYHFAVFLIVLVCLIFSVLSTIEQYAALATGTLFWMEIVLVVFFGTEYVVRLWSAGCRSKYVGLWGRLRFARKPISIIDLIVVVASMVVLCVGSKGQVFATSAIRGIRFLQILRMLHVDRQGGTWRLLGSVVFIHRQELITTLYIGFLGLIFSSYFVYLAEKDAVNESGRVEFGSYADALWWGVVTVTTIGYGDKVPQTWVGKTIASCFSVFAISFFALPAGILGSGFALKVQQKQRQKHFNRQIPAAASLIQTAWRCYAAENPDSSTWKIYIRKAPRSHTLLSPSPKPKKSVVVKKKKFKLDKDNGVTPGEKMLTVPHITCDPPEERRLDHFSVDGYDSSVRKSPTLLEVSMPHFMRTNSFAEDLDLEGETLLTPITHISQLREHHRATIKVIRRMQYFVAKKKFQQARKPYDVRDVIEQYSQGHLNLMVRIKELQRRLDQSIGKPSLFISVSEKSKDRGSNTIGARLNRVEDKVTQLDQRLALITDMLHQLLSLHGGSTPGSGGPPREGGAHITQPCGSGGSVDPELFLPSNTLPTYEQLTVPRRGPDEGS
KCNQ1 act: potentiates or activates the human KCNQ1 potassium channel; CHO-K1 KCNQ1, thallium flux FluxOR fluorescence; stronger effect = higher value; B-score at 10 µM; P51787; 310,000 tested, 0.35% active;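 active = fluorescence ratio B-score, a plate-corrected score, at least three library SD, with initial intensity B-score within 5 SD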
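Assay system: stable KCNQ1 CHO-K1 line; medium: assay buffer, equal DMSO in all wells; timing: 90 min dye loading and 20 min compound exposure, both at room temperature; technique: kinetic FluxOR thallium fluorescence, 10-s 1-Hz baseline, 110-s post-stimulus read; read-out basis: B score of baseline-normalized fluorescence ratio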
KCNK3 block: human KCNK3 channel inhibition, primary screen | O14649 | CHO-KCNK3 thallium flux, FluxOR fluorescence; stronger effect = lower value | B-score at 10 µM | 340,000 tested, 0.84% active | AID 602410;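 active = B-score under library mean minus 4 SD, starting fluorescence ratio at most library mean plus 5 SD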;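 also: more negative B-score means stronger inhibition of thallium flux through KCNK3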
Kir21 block: blocks the mouse Kir2.1 inward-rectifier potassium channel; P35561; HEK293-Kir2.1, FluxOR thallium flux fluorescence; stronger effect = lower value; B-score at 10 µM; 310,000 tested, 0.85% active; AID 1672;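 active = fluorescence ratio B-score at or below minus 3 SD of library scores, with starting-brightness B-score within 2 SD, cut at about -4.2 in these data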;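 also: channel flux triggered by added potassium and thallium sulfate stimulus; B-score of peak minus minimum fluorescence over baseline after thallium stimulus; more negative B-score means stronger Kir2.1 block with less thallium influx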
hERG protect: compounds protecting human hERG from proarrhythmic drug block. Q12809. CHO-hERG, FluxOR thallium flux, dofetilide IC70 present. activation (rescue from dofetilide block), less the hit threshold, % at 10 µM. 310,000 tested, 0.51% active. AID 1511;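 active = activation above the mean of controls blocked by dofetilide plus 5 SD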;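 also: thallium influx through hERG after potassium depolarization seen as dye fluorescence rise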
KCNK9 block: blocks the human KCNK9 two-pore domain potassium channel. B-score at 10 µM. Q9NPC2. HEK293 KCNK9, FluxOR thallium flux fluorescence; stronger effect = lower value. 310,000 tested, 1.2% active;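 active = ratio B-score over 3 SD below the library mean, with starting fluorescence within 5 SD of its mean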;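 also: negative B-score means less thallium flux so channel inhibition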
An asterisk follows results filed as active; i = inactive; . = not tested or not shown. Rows were chosen to be rich in hits. Some 3.8% of all compounds tested hit in one or more screens of this group.

SMILES	KCNQ1 inh	KCNQ1 act	KCNK3 block	Kir21 block	hERG protect	KCNK9 block
CCOC(=O)C1=C(C)N(c2ccc(OC)cc2)C(=O)/C1=C\c1ccc(O)c(OCC)c1	6*	i	i	-0.38	-14	i
CCOc1ccc(Nc2ccnc3cc(Cl)ccc23)cc1	i	i	i	0.53	-17	i
Cc1noc(C)c1S(=O)(=O)Nc1ccc(C(=O)Nc2ccc(OC(F)(F)F)cc2)cc1	i	i	i	-0.11	-8	i
O=C(c1cccc(C(F)(F)F)c1)C1CCCN(Cc2cccn2-c2ccccn2)C1 (stereo not given)	8*	i	i	-0.39	-19	i
Cc1cccc(Cn2c(Cc3ccccc3)nc3ccccc32)c1	i	i	i	-11*	-13	i
CC1CCCN(c2ccc([N+](=O)[O-])cc2C(=O)c2ccccc2)C1 (stereo not given)	6*	i	i	-2.6	-15	i
Cc1cccc(N2CC(C(=O)Nc3nnc(SCc4cccnc4)s3)CC2=O)c1 (stereo not given)	i	i	i	-1.5	-9	i
COC(=O)c1ncccc1SC	i	i	i	1.6	-8	i
CCCCOc1ccc(-c2nnn(C(C)C(=O)OCC)n2)cc1 (stereo not given)	i	i	i	-0.06	-3	-7.2*
N#C/C(=C\Nc1ccccc1O)c1nc2ccccc2o1	i	i	i	-1.3	-6	i
CCc1ccc(C(C)NC(=O)C2(C)CC2(Br)Br)cc1 (stereo not given)	i	i	i	0.02	4.9*	i
CC(=O)c1c(C)[nH]c(C(=O)COC(=O)c2ccc(C)s2)c1C	.	.	i	.	.	.
O=C(COC(=O)c1cn(-c2ccccc2)nc1-c1cccnc1)NC1CC1	i	i	i	1.3	-21	i
COCCNCCCCOc1ccccc1-c1ccccc1	i	i	i	-6.3*	-2	i
CC(=O)N1N=C(c2cccc(Cl)c2)OC1c1cccc([N+](=O)[O-])c1 (stereo not given)	i	i	i	2	-3	i
Cc1ccc(C(C)C)c(OCCCNCc2cccnc2)c1	i	i	i	-5.7*	-7	i
O=C1CCC/C(=N/Nc2ccc(Cl)cc2)C1	i	i	i	-0.42	-8	i
CCCCC(OC(=O)CN1C(=O)COc2ccccc21)C(=O)NC1CCCCC1 (stereo not given)	i	i	i	-0.02	-10	i
CN1CCN(CCCNC(=O)c2ccc(Cn3c(=S)[nH]c4ccc(Br)cc4c3=O)cc2)CC1	i	i	i	0.13	-15	i
CCN(CCO)Cc1csc2ccc(C(C)(C)C)cc12	i	i	i	-7*	-10	i
COc1ccc(C)cc1S(=O)(=O)NCc1cccs1	i	i	i	-1.2	-4	i
O=C(Cn1ccc(NC(=O)OCc2ccccc2)nc1=O)NCc1ccc2c(c1)OCO2	.	.	i	.	.	.
CCOc1ccccc1OCCCCCc1c(C)n[nH]c1C	i	i	i	-4.8*	-23	i
Cc1cccc(-c2nnc(-c3cccc4ccccc34)o2)c1	.	.	-9.5*	.	.	.
CSC(=S)NCc1cccnc1	i	i	i	-0.98	-3	i
SMILES	KCNQ1 inh	KCNQ1 act	KCNK3 block	Kir21 block	hERG protect	KCNK9 block
CC(C)(C)c1ccc(-c2cc(C(=O)NNC(=O)Nc3ccccc3)c3ccccc3n2)cc1	i	i	-10*	0.62	-6	i
O=C(O)CCC(=O)N1CCN(c2cccc(Cl)c2)CC1	i	i	i	0.81	-10	i
CC(=O)c1ccc(OCC(O)COc2ccc(C(C)=O)cc2)cc1	i	i	i	2.9	4.9*	i
COc1ccc(NC(=O)CSc2n[nH]c(-c3ccncc3)n2)cc1Cl	.	.	i	.	.	.
COc1cc(/C=N/n2cnnc2-n2nc(C)cc2C)cc([N+](=O)[O-])c1O	i	i	i	0.96	-11	i
CC(=O)Oc1c(-c2ccco2)oc2ccccc2c1=O	i	8*	i	-0.01	0	i
O=C(NCC(c1ccco1)N1CCc2ccccc2C1)c1ccc(Cl)c([N+](=O)[O-])c1 (stereo not given)	6*	i	i	-0.28	-13	i
CC(C)N(Cc1nc(-c2ccccc2)no1)C(=O)CN1C(=O)c2ccccc2C1=O	i	i	i	-1	-5	i
CN(C)C(CNC(=O)c1ccc(-c2ccccc2)cc1)c1ccccc1 (stereo not given)	6*	i	i	-3.1	-11	i
COCCNC(=O)/C(C#N)=C/c1ccc(N2CCOCC2)o1	i	i	i	-6.7	-21	i
CCCN(C(=O)COC(=O)Cn1c(=O)oc2ccccc21)c1c(N)n(Cc2ccccc2)c(=O)[nH]c1=O	i	i	i	0.72	-13	i
O=C(NC(=S)N1CCN(c2ccccc2)CC1)c1ccccc1	i	20*	i	-0.72	10*	i
O=C(CSc1nc2nn(-c3ccccc3)c(=O)c-2c2n1CCCCC2)Nc1cccc(F)c1	.	.	i	.	.	.
COc1ccc(NS(=O)(=O)c2cccc(NC(=O)CCS(=O)(=O)c3ccccc3)c2)cc1	i	i	i	0.07	-15	i
CCn1c(SCc2cccc(F)c2)nc2c(c1=O)SCC2	i	i	i	-1.1	-11	i
CC1c2cc3c(cc2CCN1C(=O)c1ccc(Br)cc1)OCCCO3 (stereo not given)	i	i	i	2.2	-17	i
Cc1c(C)c(C)c(S(=O)(=O)N2CCSCC2)c(C)c1C	i	i	i	1.4	-7	i
COc1ccc(CC(=O)Nc2nc(C(C)(C)C)cs2)cc1	i	i	i	-8.2*	1	i
Cc1ccc(S(=O)(=O)NC(=O)c2cc(C)n(-c3ccccc3)c2C)cc1	i	i	i	-0.37	-10	i
Cc1cc(/C=C2\SC(=Nc3ccccc3)NC2=O)c(C)n1-c1ccc(S(N)(=O)=O)cc1	i	i	i	2.3	-8	i
CCn1c(NCc2ccccc2NS(=O)(=O)c2ccc(C)cc2)nc2ccccc21	i	i	i	0.02	-7	i
